Data reported in ChEMBL document CHEMBL4265907, “Design, synthesis and pharmacological evaluation of N4,N6-disubstituted pyrimidine-4,6-diamine derivatives as potent EGFR inhibitors in non-small cell lung cancer” (Eur J Med Chem, 2018).
pIC50: −log10 of the molar value.

What was measured:
[1] = biological target: Fibroblast growth factor receptor 1 (Homo sapiens) (UniProt P11362); test: Inhibition of N-terminal GST-tagged human FGFR1 cytoplasmic domain (398 to 822 residues) expressed in baculovirus expression system at […] using FAM-labeled peptide as substrate after 10 mins by mobility shift assay relative to control
Summary of the method: (§1)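 Caliper mobility-shift kinase assay. Kinase in kinase base buffer was preincubated with compound for 10 min at room temperature. FAM-labelled peptide and ATP at Km were then added, and the reaction ran at 28 °C until quenched with buffer. Screening concentration was 1 µM. Percent inhibition = (max − conversion)/(max − min) × 100, with DMSO as max and a low control as min.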

[2] = biological target: Vascular endothelial growth factor receptor 2 (Homo sapiens) (UniProt P35968); test: Inhibition of N-terminal GST-tagged human KDR cytoplasmic domain (790 to 1356 residues) expressed in baculovirus expression system at […] using FAM-labeled peptide as substrate after 10 mins by mobility shift assay relative to control; summary of the method: as §1
[3] = biological target: Epidermal growth factor receptor (Homo sapiens, UniProt P00533, DEL747/DEL747-750); test: Inhibition of N-terminal GST-tagged human EGFR del 747-750 mutant cytoplasmic domain expressed in baculovirus expression system using FAM-labeled peptide as substrate after 10 mins by mobility shift assay
[4] = biological target: Epidermal growth factor receptor (Homo sapiens, UniProt P00533); test: Inhibition of N-terminal GST-tagged wild type human EGFR cytoplasmic domain (669 to 1210 residues) expressed in baculovirus expression system using FAM-labeled peptide as substrate after 10 mins by mobility shift assay
Chain of Epidermal growth factor receptor (Homo sapiens, UniProt P00533) (P00533 whole entry, the tested form may be a part): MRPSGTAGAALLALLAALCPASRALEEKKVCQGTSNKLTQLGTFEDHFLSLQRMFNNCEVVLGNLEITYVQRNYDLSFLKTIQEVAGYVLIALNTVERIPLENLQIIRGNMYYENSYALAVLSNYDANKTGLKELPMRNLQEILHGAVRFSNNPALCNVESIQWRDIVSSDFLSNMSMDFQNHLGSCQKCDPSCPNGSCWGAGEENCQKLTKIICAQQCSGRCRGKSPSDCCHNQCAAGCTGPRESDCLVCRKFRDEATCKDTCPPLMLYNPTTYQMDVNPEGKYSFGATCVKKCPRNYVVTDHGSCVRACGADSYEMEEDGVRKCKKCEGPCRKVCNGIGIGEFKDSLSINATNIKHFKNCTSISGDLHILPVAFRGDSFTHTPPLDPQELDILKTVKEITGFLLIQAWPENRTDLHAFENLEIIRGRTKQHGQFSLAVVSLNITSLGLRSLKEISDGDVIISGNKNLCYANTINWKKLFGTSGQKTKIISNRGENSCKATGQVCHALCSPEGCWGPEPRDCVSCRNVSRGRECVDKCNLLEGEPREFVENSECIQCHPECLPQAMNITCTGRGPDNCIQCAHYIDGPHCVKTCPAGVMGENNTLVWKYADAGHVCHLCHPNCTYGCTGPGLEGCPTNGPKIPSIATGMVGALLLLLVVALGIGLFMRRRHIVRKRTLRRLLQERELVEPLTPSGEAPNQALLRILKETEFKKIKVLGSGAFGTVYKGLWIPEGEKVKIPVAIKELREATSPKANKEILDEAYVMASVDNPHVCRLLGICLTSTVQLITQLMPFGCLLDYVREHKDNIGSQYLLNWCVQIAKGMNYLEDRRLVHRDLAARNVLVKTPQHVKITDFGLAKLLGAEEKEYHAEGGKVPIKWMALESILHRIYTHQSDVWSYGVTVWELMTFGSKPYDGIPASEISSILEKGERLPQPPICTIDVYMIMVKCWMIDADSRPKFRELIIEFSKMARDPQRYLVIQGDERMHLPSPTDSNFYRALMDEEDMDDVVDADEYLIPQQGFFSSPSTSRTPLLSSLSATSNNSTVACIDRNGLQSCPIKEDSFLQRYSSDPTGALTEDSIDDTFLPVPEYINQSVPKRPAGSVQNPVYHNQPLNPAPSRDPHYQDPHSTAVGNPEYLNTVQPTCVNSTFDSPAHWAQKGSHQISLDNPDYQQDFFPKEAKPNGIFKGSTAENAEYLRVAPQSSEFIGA

Chain of Epidermal growth factor receptor (Homo sapiens, UniProt P00533, DEL747/DEL747-750) (P00533 with tags, fused parts or gaps DEL747/DEL747-750 limits assumed): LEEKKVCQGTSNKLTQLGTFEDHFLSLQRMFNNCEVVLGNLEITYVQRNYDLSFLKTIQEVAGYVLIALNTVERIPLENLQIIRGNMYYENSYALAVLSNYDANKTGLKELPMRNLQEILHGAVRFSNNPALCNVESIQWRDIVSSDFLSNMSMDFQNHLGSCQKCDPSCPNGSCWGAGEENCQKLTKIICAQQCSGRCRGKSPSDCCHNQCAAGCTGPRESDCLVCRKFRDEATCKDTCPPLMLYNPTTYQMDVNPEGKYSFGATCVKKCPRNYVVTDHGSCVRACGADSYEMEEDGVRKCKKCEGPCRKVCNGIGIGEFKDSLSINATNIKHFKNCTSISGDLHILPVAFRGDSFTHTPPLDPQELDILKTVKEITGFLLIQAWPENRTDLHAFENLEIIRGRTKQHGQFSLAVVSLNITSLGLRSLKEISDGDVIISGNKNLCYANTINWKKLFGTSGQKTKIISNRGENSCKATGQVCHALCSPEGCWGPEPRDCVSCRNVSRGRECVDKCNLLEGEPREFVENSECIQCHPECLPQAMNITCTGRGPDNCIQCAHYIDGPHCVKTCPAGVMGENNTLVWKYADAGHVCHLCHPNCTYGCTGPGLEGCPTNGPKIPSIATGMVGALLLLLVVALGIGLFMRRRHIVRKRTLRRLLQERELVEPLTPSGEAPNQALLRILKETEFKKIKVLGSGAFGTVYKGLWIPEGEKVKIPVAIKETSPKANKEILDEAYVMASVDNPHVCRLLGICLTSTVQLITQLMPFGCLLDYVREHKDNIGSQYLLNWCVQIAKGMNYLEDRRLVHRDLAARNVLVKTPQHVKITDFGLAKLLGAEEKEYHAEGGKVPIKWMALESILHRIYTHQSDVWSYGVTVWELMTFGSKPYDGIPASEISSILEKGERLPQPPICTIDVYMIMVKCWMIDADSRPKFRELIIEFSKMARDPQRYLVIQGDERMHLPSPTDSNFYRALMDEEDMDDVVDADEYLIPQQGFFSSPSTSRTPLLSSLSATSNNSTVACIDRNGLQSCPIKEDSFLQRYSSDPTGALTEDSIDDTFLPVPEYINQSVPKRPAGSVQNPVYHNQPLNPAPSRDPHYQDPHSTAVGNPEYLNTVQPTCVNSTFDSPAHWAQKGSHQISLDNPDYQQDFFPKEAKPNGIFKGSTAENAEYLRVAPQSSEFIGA
Chain of Vascular endothelial growth factor receptor 2 (Homo sapiens) (P35968 whole entry, the tested form may be a part): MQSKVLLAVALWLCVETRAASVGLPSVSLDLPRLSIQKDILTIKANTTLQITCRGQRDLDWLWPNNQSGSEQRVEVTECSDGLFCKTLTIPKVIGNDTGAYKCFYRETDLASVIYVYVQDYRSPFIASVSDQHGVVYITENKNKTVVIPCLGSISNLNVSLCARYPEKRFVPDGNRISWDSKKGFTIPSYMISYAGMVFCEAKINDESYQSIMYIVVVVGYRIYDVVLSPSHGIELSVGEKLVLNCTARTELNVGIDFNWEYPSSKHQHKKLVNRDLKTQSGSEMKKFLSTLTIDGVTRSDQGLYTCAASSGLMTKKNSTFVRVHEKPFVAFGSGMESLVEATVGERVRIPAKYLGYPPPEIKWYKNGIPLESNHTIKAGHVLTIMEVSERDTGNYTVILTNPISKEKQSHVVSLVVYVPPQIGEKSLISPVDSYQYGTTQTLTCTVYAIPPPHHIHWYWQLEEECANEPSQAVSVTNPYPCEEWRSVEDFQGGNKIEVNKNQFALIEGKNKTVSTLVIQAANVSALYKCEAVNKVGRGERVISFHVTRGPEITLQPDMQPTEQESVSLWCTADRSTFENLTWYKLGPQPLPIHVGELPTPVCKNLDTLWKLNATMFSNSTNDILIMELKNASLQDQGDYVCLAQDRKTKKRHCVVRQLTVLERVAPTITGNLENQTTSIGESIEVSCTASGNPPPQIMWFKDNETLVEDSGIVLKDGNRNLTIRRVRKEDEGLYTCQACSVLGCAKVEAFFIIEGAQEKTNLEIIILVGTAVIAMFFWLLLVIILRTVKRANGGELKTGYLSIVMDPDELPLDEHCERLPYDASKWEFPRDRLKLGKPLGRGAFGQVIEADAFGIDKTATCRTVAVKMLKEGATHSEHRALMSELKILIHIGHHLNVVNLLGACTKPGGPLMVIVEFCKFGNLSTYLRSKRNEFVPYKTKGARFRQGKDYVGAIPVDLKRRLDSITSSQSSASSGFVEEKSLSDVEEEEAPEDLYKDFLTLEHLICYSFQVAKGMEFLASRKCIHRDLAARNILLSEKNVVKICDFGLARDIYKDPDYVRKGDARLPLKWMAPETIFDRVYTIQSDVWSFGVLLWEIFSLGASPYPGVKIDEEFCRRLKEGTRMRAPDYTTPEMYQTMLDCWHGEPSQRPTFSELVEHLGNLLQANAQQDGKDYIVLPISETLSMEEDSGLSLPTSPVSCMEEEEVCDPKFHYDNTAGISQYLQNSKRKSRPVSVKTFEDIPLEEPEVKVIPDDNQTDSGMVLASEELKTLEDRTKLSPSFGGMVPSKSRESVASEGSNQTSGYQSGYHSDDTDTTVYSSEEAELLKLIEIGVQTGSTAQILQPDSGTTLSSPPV

| Structure (SMILES) | inhibition [1] [%] | inhibition [2] [%] | pIC50 [3] | pIC50 [4] |
| --- | --- | --- | --- | --- |
| CCOC(=O)CCC(=O)Nc1cc(Nc2cccc(OC)c2)ncn1 | -7.1 | 11.3 |  |  |
| CCCC(C)OC(=O)CCC(=O)Nc1cc(Nc2cccc(Br)c2)ncn1 (stereo unspecified) | -4.9 | 14.8 |  |  |
| COc1ccc(Nc2cc(NC(=O)/C=C/c3ccc(F)cc3Br)ncn2)c([N+](=O)[O-])c1 | -2.3 | 11.3 |  |  |
| O=C(/C=C/c1ccc(F)cc1)Nc1cc(Nc2ccc(Cl)cc2)ncn1 | 3.1 | 10.1 |  |  |
| O=C(O)CCCC(=O)Nc1cc(Nc2ccccc2Br)ncn1 | -9.3 | 16.8 |  |  |
| CN1CCN(c2ccc(Nc3cc(NC(=O)CCC(=O)O)ncn3)cc2)CC1 |  | 18.8 |  |  |
| COc1ccc(/C=C/C(=O)Nc2cc(Nc3cccc(Br)c3)ncn2)cc1 | -5.4 | 8.5 |  |  |
| CCOC(=O)CCC(=O)Nc1cc(Nc2cccc(Br)c2)ncn1 | -7.1 | 5.7 | 6.03 | < 5.00 |
| CCOC(=O)CCCC(=O)Nc1cc(Nc2cc(OC)ccc2OC)ncn1 | -9.3 | 0.9 |  |  |
| COc1cc(Nc2cc(Nc3ccc(Cl)cc3)ncn2)cc(OC)c1OC | 1.2 | 37.1 | < 5.00 | 6.05 |
| O=C(O)CCCC(=O)Nc1cc(Nc2ccc(Cl)cc2)ncn1 | -7.2 | 18 | 6.03 | < 5.00 |
| COc1cccc(Nc2cc(Nc3cccc(Br)c3)ncn2)c1 |  | 20.5 |  |  |
| COc1ccc(OC)c(Nc2cc(Nc3ccc(S(N)(=O)=O)cc3)ncn2)c1 | -8.2 | 26.2 | 6.33 | 6.11 |
| CCOC(=O)CCC(=O)Nc1cc(Nc2ccc(C(=O)OCC)cc2)ncn1 | -4.6 | 6.5 |  |  |
| CC(C)OC(=O)CCC(=O)Nc1cc(Nc2ccc(C(=O)OC(C)C)cc2)ncn1 | -2.3 | 4.9 |  |  |
| O=C(Nc1cc(N2CCOCC2)ncn1)c1ccccc1 | -1.8 | 10.1 |  |  |

| Structure (SMILES) | inhibition [1] [%] | inhibition [2] [%] | pIC50 [3] | pIC50 [4] |
| --- | --- | --- | --- | --- |
| O=C(O)CCCC(=O)Nc1cc(Nc2cccc(Br)c2)ncn1 | -1.1 | 6.5 | < 5.00 | 7.15 |
| CCOC(=O)CCC(=O)Nc1cc(NCCc2cccs2)ncn1 |  | 13.6 |  |  |
| COc1ccc(Nc2cc(NC(=O)/C=C/c3ccccc3)ncn2)c([N+](=O)[O-])c1 | -4.9 | 2.5 |  |  |
| O=C(O)CCC(=O)Nc1cc(Nc2cccc(Cl)c2)ncn1 | -3.6 | 0.6 |  |  |
| CN1CCN(c2cc(NC(=O)/C=C/c3ccc(F)cc3)ncn2)CC1 | -6.1 | 7.7 |  |  |
| CCOC(=O)c1ccc(Nc2cc(Nc3cccc(OC)c3)ncn2)cc1 | -9.3 | 11.7 | 5.93 | < 5.00 |
| CCOC(=O)c1ccc(Nc2cc(NC(=O)CCC(=O)O)ncn2)cc1 | -5.4 | 4.9 |  |  |
| COc1cccc(Nc2cc(Nc3ccc(S(N)(=O)=O)cc3)ncn2)c1 | -8.8 | 12.4 | 5.91 | < 5.00 |
| CCOC(=O)c1ccc(Nc2cc(Nc3ccc(C(=O)OCC)cc3)ncn2)cc1 | 0 | 3.7 |  |  |
| COc1ccc(OC)c(Nc2cc(NCCc3cccs3)ncn2)c1 | -8.2 | 14.6 | 6.99 | 6.90 |
| CN1CCN(c2ccc(Nc3cc(NC(=O)/C=C/c4ccc(F)cc4)ncn3)cc2)CC1 | -5.4 | 21.8 |  |  |
| O=C(/C=C/c1ccccc1)Nc1cc(Nc2ccc(N3CCOCC3)cc2)ncn1 | -0.3 | -5 |  |  |
| CCOc1cccc(Nc2cc(NC(=O)c3ccc(F)cc3)ncn2)c1 | 2.2 | 6.1 |  |  |
| COc1ccc(Nc2cc(NC(=O)/C=C/c3ccccc3)ncn2)cc1 | 8.7 | 9.3 |  |  |
| O=C(O)CCC(=O)Nc1cc(Nc2cccc(Br)c2)ncn1 | -5.3 | 19.2 |  |  |

Second part, led by results:

| inhibition [1] [%] | inhibition [2] [%] | Structure (SMILES) | pIC50 [3] | pIC50 [4] |
| --- | --- | --- | --- | --- |
| -4.1 | 16.4 | CCOC(=O)c1c(Nc2cc(NC(=O)CCC(=O)OC(C)C)ncn2)sc2c1CCCC2 |  |  |
| 0.5 | -3.4 | COc1ccc(Nc2cc(NC(=O)c3ccc(F)cc3)ncn2)cc1 |  |  |
| -1.3 | 8.5 | Clc1ccc(Nc2cc(Nc3ccc(Cl)cc3)ncn2)cc1 |  |  |
| 5.2 | 8.9 | COc1ccc(Nc2cc(NC(=O)c3ccccc3)ncn2)c([N+](=O)[O-])c1 |  |  |
| -8.8 | 0.9 | COc1ccc(/C=C/C(=O)Nc2cc(Nc3ccc(Cl)cc3)ncn2)cc1 |  |  |
| -1.3 | -1.4 | O=C(Nc1cc(Nc2ccc(Cl)cc2)ncn1)c1ccccc1 |  |  |
|  | 10.9 | O=C(O)CCC(=O)Nc1cc(Nc2cccc(C(=O)O)c2)ncn1 |  |  |
| 5.9 | 5.3 | CCOc1ccc(Nc2cc(NC(=O)c3ccc(F)cc3)ncn2)cc1 |  |  |
| -1.1 | 1.7 | CCOC(=O)CC(=O)Nc1cc(Nc2ccc(F)cc2)ncn1 |  |  |
| -4.6 | 15.2 | O=C(/C=C/c1ccc(F)cc1Br)Nc1cc(Nc2ccc(Cl)cc2Cl)ncn1 |  |  |
| -3.4 | 7.3 | Clc1ccc(Nc2cc(Nc3cccc(Cl)c3)ncn2)cc1 |  |  |
| 2.6 | 19.7 | CCOC(=O)CCC(=O)Nc1cc(Nc2cccc(C(=O)OCC)c2)ncn1 |  |  |
| -6.5 | 2.5 | CC(C)OC(=O)CCC(=O)Nc1cc(Nc2ccc(F)cc2)ncn1 |  |  |
| -2.9 | 2.5 | O=C(/C=C/c1ccc(F)cc1)Nc1cc(Nc2ccc(Cl)cc2Cl)ncn1 |  |  |
| -2.3 | 13.6 | CN1CCN(c2cc(NC(=O)CCCC(=O)O)ncn2)CC1 |  |  |
| -6.6 | 4.9 | CCOC(=O)CCC(=O)Nc1cc(Nc2ccc(N3CCN(C)CC3)cc2)ncn1 |  |  |
| -5 | 4.9 | CCCC(C)OC(=O)CCC(=O)Nc1cc(Nc2cccc(C(=O)OC(C)CCC)c2)ncn1 (stereo unspecified) |  |  |
| 4.2 | -0.6 | O=C(Nc1cc(Nc2cccc(Cl)c2)ncn1)c1ccc(F)cc1 |  |  |
| -9.8 | 0.6 | Clc1cccc(Nc2cc(Nc3cccc(Cl)c3)ncn2)c1 |  |  |
| -5.3 | -1.4 | Clc1ccc(Nc2cc(Nc3ccc4[nH]ncc4c3)ncn2)cc1 |  |  |
| -4 | 12.8 | COc1cccc(Nc2cc(Nc3ccc(Cl)cc3)ncn2)c1 |  |  |
| -7.1 | 5.7 | O=C(/C=C/c1ccc(F)cc1Br)Nc1cc(N2CCOCC2)ncn1 |  |  |
| 0.5 | 12.4 | COc1cccc(Nc2cc(NC(=O)CCC(=O)O)ncn2)c1 |  |  |

| inhibition [1] [%] | inhibition [2] [%] | Structure (SMILES) | pIC50 [3] | pIC50 [4] |
| --- | --- | --- | --- | --- |
| -3.7 | 1.3 | O=C(/C=C/c1ccccc1)Nc1cc(Nc2ccc(O)cc2)ncn1 |  |  |
| -3.9 | 1.3 | O=C(/C=C/c1ccc(F)cc1)Nc1cc(Nc2ccc(N3CCOCC3)cc2)ncn1 |  |  |
| -3.6 | 20 | Clc1cccc(Nc2cc(Nc3cccc(Br)c3)ncn2)c1 |  |  |
| 1.5 | 0.6 | CCOc1ccc(Nc2cc(NC(=O)/C=C/c3ccccc3)ncn2)cc1 |  |  |
| 0.7 | 20.4 | CCOc1ccc(Nc2cc(NC(=O)/C=C/c3ccc(OC)cc3)ncn2)cc1 |  |  |
| -4 | 6.1 | COc1ccc(/C=C/C(=O)Nc2cc(Nc3ccc(Cl)cc3Cl)ncn2)cc1 |  |  |
| -4.8 | 10.9 | Cc1ccc(Nc2cc(NC(=O)c3ccc(F)cc3)ncn2)cc1 |  |  |
| 4.3 | 20.8 | COc1cccc(Nc2cc(NC(=O)c3ccc(F)cc3)ncn2)c1 |  |  |
| -2.7 | 13.6 | COc1ccc(OC)c(Nc2cc(Nc3cc(OC)ccc3OC)ncn2)c1 |  |  |
| -0.4 | 34.5 | CCNc1cc(Nc2cc(OC)ccc2OC)ncn1 |  |  |
| -8.8 | 9.7 | CCOC(=O)CCC(=O)Nc1cc(Nc2cc(OC)ccc2OC)ncn1 |  |  |
| -3.6 | 22.5 | CCOC(=O)CCC(=O)Nc1cc(Nc2ccc(Cl)cc2)ncn1 |  |  |
| -6.1 | 1.7 | COc1ccc(/C=C/C(=O)Nc2cc(N3CCN(C)CC3)ncn2)cc1 |  |  |
| -0.4 | 9.3 | COc1cccc(Nc2cc(NC(=O)/C=C/c3ccccc3)ncn2)c1 |  |  |
| 0.5 | 16.8 | Fc1ccc(Nc2cc(Nc3ccc(F)cc3)ncn2)cc1 |  |  |
| -6 | -0.2 | COc1cccc(Nc2cc(NC(=O)c3ccccc3)ncn2)c1 |  |  |
| 1.8 | 6.1 | Fc1ccc(Nc2cc(Nc3ccc(Cl)cc3)ncn2)cc1 |  |  |
| -3.6 | 7.7 | CCOC(=O)CCC(=O)Nc1cc(Nc2ccc(S(N)(=O)=O)cc2)ncn1 |  |  |
| -4.8 | 7.3 | COc1ccc(/C=C/C(=O)Nc2cc(N3CCOCC3)ncn2)cc1 |  |  |
| -2.8 | 0.6 | O=C(/C=C/c1ccc(F)cc1Br)Nc1cc(Nc2ccc(N3CCOCC3)cc2)ncn1 |  |  |
| -5.8 | -6.2 | O=C(Nc1cc(Nc2cccc(Cl)c2)ncn1)c1ccccc1 |  |  |
| -8.2 | 6.5 | COc1ccc(OC)c(Nc2cc(Nc3ccc(Cl)cc3)ncn2)c1 |  |  |
| 3.5 | 1.7 | O=C(Nc1cc(Nc2ccc(N3CCOCC3)cc2)ncn1)c1ccc(F)cc1 |  |  |
